The source of these data is ChEMBL document CHEMBL3091322 (J Med Chem, 2013).

Experiment [1] has as its target T1, Sodium-dependent serotonin transporter (Homo sapiens, UniProt P31645). As to the kind of experiment: biochemical. In kind it is cell-based, COS-7.
Target sequence in this assay (P31645 whole entry): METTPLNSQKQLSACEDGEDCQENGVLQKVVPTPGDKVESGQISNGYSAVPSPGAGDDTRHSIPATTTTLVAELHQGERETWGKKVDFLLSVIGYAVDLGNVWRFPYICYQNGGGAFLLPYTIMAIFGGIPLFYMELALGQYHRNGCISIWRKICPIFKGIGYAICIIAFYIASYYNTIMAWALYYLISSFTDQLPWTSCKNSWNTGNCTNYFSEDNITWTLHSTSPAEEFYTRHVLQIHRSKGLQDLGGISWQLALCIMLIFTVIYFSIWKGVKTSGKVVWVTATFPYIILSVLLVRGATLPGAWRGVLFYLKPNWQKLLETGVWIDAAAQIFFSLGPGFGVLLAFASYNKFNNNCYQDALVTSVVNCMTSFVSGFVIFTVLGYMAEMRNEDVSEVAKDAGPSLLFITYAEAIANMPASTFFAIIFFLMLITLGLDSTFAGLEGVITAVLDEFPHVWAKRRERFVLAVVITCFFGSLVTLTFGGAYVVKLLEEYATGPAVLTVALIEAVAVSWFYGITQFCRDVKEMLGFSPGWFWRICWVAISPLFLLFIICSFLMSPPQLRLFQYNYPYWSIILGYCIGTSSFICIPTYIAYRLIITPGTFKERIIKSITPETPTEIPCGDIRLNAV
The species named for experiment [2] is Rattus norvegicus. As to the kind of experiment: Selectivity ratio of Ki for Sprague-Dawley rat brain frontal cortex NET to Ki for Sprague-Dawley rat brain stem SERT. In kind it is tissue-based.
The nature of experiment [3]: Displacement of [3H]nisoxetine from Sprague-Dawley rat brain frontal cortex NET by scintillation counting analysis. In kind it is tissue-based. In a few lines:
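Frontal cortex membranes from male Sprague-Dawley rats incubated with 0.5 nM [3H]nisoxetine for 180 min at 0–4°C in pH 7.4 Tris/NaCl/KCl buffer. Desipramine used for nonspecific binding. Full concentration curves run for compounds giving >70% displacement at 10 µM. Filtration and scintillation counting; Ki calculated.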
On the technique in general: Loss of bound radioactivity is the signal in a displacement assay; it reports binding, not function.

Experiment [4] deals with Sodium-dependent serotonin transporter (Rattus norvegicus) (UniProt P31652). Briefly: Displacement of [3H]citalopram from Sprague-Dawley rat brain stem SERT site S1 at 10 uM by scintillation counting analysis. In kind it is tissue-based.
Experiment [5] concerns the target Sodium-dependent serotonin transporter (Rattus norvegicus, UniProt P31652). As to the kind of experiment: Displacement of [3H]citalopram from Sprague-Dawley rat brain stem SERT site S1 by scintillation counting analysis.
The species named for experiment [6] is Rattus norvegicus. As to the kind of experiment: Displacement of [3H]nisoxetine from Sprague-Dawley rat brain frontal cortex NET at 10 uM by scintillation counting analysis. In kind it is tissue-based. In a few lines: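 Rat frontal cortex membranes (8 mg original wet weight) in Tris/NaCl/KCl buffer, pH 7.4, with 0.5 nM [3H]nisoxetine for 180 min at 0–4°C. Single test concentration of 10 µM. Nonspecific binding defined with desipramine. Filtration on GF/B filters, then scintillation counting. Result reported as percent displacement.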

Experiment [7] has as its target T1, Sodium-dependent serotonin transporter. To be noted: COS-7.
Target sequence in this assay (P31645 whole entry, looked up): as the sequence (P31645 whole entry) above

Chain of Sodium-dependent serotonin transporter (Rattus norvegicus, UniProt P31652) (P31652 whole entry): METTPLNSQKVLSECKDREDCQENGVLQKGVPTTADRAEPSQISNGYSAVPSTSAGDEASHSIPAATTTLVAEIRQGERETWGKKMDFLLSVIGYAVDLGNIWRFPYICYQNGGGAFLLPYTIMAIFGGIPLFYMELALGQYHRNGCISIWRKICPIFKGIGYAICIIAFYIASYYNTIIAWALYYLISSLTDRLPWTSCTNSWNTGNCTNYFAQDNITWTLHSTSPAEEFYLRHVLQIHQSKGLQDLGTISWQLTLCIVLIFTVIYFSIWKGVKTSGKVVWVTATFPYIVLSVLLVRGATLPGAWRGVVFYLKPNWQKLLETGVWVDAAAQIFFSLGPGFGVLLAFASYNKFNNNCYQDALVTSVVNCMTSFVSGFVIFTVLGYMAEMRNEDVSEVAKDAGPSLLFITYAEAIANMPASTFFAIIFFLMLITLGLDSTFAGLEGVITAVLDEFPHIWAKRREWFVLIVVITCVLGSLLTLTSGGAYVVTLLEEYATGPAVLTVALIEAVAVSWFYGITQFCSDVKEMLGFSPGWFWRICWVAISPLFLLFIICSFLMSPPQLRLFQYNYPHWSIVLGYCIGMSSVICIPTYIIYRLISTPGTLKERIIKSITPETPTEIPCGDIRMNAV
Chain of Sodium-dependent serotonin transporter (Rattus norvegicus) (P31652 whole entry): as above

One may read the IC50 as the concentration at which inhibition is half-maximal. Lower therefore signals inhibition by little substance. The term Ki denotes a dissociation constant, usually derived from enzyme kinetics or from competition with a known ligand. Broadly, the inhibition is the relative decrease from the control value, in per cent. In turn, `CN(CCCC1(c2ccc(F)cc2)OCc2cc(C#N)ccc21)CCc1ccccc1` (racemic) yielded an IC50 in experiment [1] of 5.3 µM. For the same compound, the Ratio Ki in the experiment filed under Rattus norvegicus [2] amounted to 4.4. Further, the Ki in experiment [3] turned out to be 179 nM; in experiment [5], 40.9 nM. This compound also registered an inhibition in experiment [4] of more than 70%.

In the case of `CN(C)CCCC1(c2ccc(F)cc2)OCc2cc(CN3CCN(c4ccccc4)CC3)ccc21` (racemic), the affinity in experiment [3], expressed as Ki, was 11100 nM.

On to `CN(C)CCCC1(c2ccc(Br)cc2)OCc2cc(C#N)ccc21` (racemic), for which the inhibition in the experiment listed under Rattus norvegicus [6] is 45%.

In the case of `CN(CCCC1(c2ccc(F)cc2)OCc2cc(C#N)ccc21)Cc1ccc(N(C)C)cc1` (racemic), the Ki in experiment [3] was 1380 nM.

Turning to `CN(CCCC1(c2ccc(F)cc2)OCc2cc(C#N)ccc21)C1CC=C(c2c[nH]c3ccccc23)CC1` (racemic), the affinity in experiment [3], expressed as Ki, was 1020 nM. This Ki and that of the compound before are within 1.5-fold of each other.

The compound `CN(C)CCCC1(c2ccc(F)cc2)OCc2cc(-c3ccc([N+](=O)[O-])cc3)ccc21` (racemic) returned a Ki in experiment [3] of 8280 nM.

Regarding `CN(C)CCCC1(c2ccc(-c3cccc(N)c3)cc2)OCc2cc(C#N)ccc21` (racemic), in experiment [3], the affinity, expressed as Ki, was 7020 nM. This Ki and that of the compound before are within 1.5-fold of each other.

Compound `CN(C)CCCC1(c2ccc(F)cc2)OCc2cc(/C=C/Cc3ccccc3)ccc21` (racemic) came in with an inhibition constant Ki in experiment [3] of 4750 nM.

Consider `CN(C)CCCC1(c2ccc(F)cc2)OCc2cc(CNCc3ccc4c(c3)Cc3ccccc3-4)ccc21` (racemic), for which, in the experiment listed under Rattus norvegicus [2], the Ratio Ki came out at 99. In addition, the values for the Ki in experiment [3] and in experiment [5] were 2330 nM and 23.6 nM, respectively. This compound registered an inhibition in experiment [4] of more than 70%.

As to `CN(C)CCCC1(c2ccc(F)cc2)OCc2cc(CN3CCCCC3)ccc21` (racemic), in the experiment filed under Rattus norvegicus [6], the inhibition was 29.3%.

`CN(C)CCCC1(c2ccc(F)cc2)OCc2cc(CN(C)CCCC3(c4ccc(F)cc4)OCc4cc(C#N)ccc43)ccc21` (racemic): the inhibition in the experiment filed under Rattus norvegicus [6] stood at 65.1%.

`CN(C)CCCC1(c2ccc(F)cc2)OCc2cc(CNCc3ccc4ccccc4c3)ccc21` (racemic) displayed a Ki in experiment [3] of 653 nM.

Turning to `CN(CCCC1(c2ccc(F)cc2)OCc2cc(C#N)ccc21)Cc1ccc2ccccc2c1` (racemic), in experiment [3], the Ki is 272 nM.

Turning to `CN(C)CCCC1(c2ccc(F)cc2)OCc2cc(CNCc3ccc4c(c3)COC4(CCCN(C)C)c3ccc(F)cc3)ccc21` (racemic), the inhibition in the experiment listed under Rattus norvegicus [6] was 66.9%.

The compound `CN(C)CCCC1(c2ccc(F)cc2)OCc2c(I)cccc21` (racemic) had a Ki in experiment [3] of 11300 nM.

Turning to `CCCCN(C)CCCC1(c2ccc(F)cc2)OCc2cc(C#N)ccc21` (racemic), the Ki was 276 nM in experiment [3] and 61.6 nM in experiment [5]. The inhibition in experiment [4] was more than 70%.

With `CCCN(C)CCCC1(c2ccc(F)cc2)OCc2cc(C#N)ccc21` (racemic), the figures for the inhibition (in the experiment filed under Rattus norvegicus [6]; in experiment [4]) were 60.4% and more than 70%, respectively. The compound also registered an inhibitory constant (Ki) in experiment [5] of 118 nM.

In the experiment listed under Rattus norvegicus [6], `COc1ccccc1N1CCN(Cc2ccc3c(c2)COC3(CCCN(C)C)c2ccc(F)cc2)CC1` (racemic) registered an inhibition of 39.7%.

The compound `CN(CCCC1(c2ccc(F)cc2)OCc2cc(C#N)ccc21)Cc1ccnc2ccccc12` (stereo not drawn) had an inhibition in the experiment listed under Rattus norvegicus [6] of 31.2%.

In the case of `CN(C)CCCC1(c2ccc(F)cc2)OCc2cc(-c3ccc(N)cc3)ccc21` (racemic), the inhibition in the experiment listed under Rattus norvegicus [6] turned out to be 42%.

For the compound `CN(C)CCCC1(c2ccc(F)cc2)COc2ccc(Br)cc21` (racemic), the affinity in experiment [3] corresponds to a Ki of 4970 nM. That is a single-digit micromolar value.

Regarding `CN(CCCC1(c2ccc(F)cc2)OCc2cc(C#N)ccc21)Cc1c[nH]c2ccccc12` (racemic), in experiment [3], the inhibitory constant (Ki) is 1300 nM.

In turn, `CN(CCN)CCCC1(c2ccc(F)cc2)OCc2cc(C#N)ccc21` (racemic) had an inhibition in the experiment listed under Rattus norvegicus [6] of 20.2%.

Turning to `CN(C)CCCC1(c2ccc(/C=C/c3ccccc3)cc2)OCc2cc(C#N)ccc21` (racemic), the inhibition in the experiment filed under Rattus norvegicus [6] is 44%. Also, in experiment [7], the T1/2 is 44 min.

Turning to `CN(C)CCCC1(c2ccc(F)cc2)OCc2cc(CN3CCOCC3)ccc21` (racemic), the figures for the Ki in experiment [3] and in experiment [5] were more than 80000 nM and 13.6 nM, respectively. Besides, in experiment [4], the inhibition is more than 70%.

`CN(C)CCCC1(c2ccc(F)cc2)OCc2cc(CN(C)C)ccc21` (racemic): the inhibition in the experiment filed under Rattus norvegicus [6] was 21.9%.

In turn, `COC(=O)c1ccc2c(c1)COC2(CCCN(C)C)c1ccc(F)cc1` (racemic) displayed an inhibition in the experiment filed under Rattus norvegicus [6] of 64.3%.

In the experiment filed under Rattus norvegicus [6], `CN(C)CCCC1(c2ccc(F)cc2)OCc2cc(CN)ccc21` (racemic) displayed an inhibition of 33.2%.

In the case of `COc1ccc2[nH]cc(CN(C)CCCC3(c4ccc(F)cc4)OCc4cc(C#N)ccc43)c2c1` (racemic), affinity in experiment [3] was put at a Ki of 5090 nM. This counts as single-digit micromolar.

`CN(C)CCCC1(c2ccc(F)cc2)OCc2cc(CNCc3coc4ccccc34)ccc21` (racemic) returned a Ki in experiment [3] of 284 nM. Against the preceding compound, the Ki is about 18-fold lower.

`CN(CCCC1(c2ccc(F)cc2)OCc2cc(C#N)ccc21)Cc1coc2ccccc12` (racemic) came in with an inhibitory constant (Ki) in experiment [3] of 265 nM.

In the case of `CN(C)CCCC1(c2ccc(F)cc2)OCc2cc(/C=C/c3ccccc3)ccc21` (single isomer, unassigned; (+)), in experiment [1], half-maximal inhibition (IC50) was put at 3.4 µM.

On to `CN(C)CCCC(O)(c1ccc(Br)cc1)c1ccc(C#N)cc1CO` (racemic), for which the inhibition in the experiment listed under Rattus norvegicus [6] was 17%.

In turn, `CN(CCCCc1ccccc1)CCCC1(c2ccc(F)cc2)OCc2cc(C#N)ccc21` (racemic) came in with an inhibitory constant (Ki) in experiment [3] of 448 nM.

In turn, `CN(CCCC1(c2ccc(F)cc2)OCc2cc(C#N)ccc21)Cc1ccncc1` (racemic) showed an inhibition in the experiment filed under Rattus norvegicus [6] of 28.1%.

For `CN(C)CCCC1(c2ccc(F)cc2)OCc2cc(C(N)=O)ccc21` (racemic), the inhibition constant Ki in experiment [3] is 123 nM.

As for `CN(C)CCCC1(c2ccc(-c3cccc(C#N)c3)cc2)OCc2cc(C#N)ccc21` (racemic), in experiment [3], the inhibitory constant (Ki) stood at 2800 nM.

The compound `CN(C)CCCC1(c2ccc(F)cc2)OCc2cc(CN3CCN(c4cccc(Cl)c4Cl)CC3)ccc21` (racemic) registered an inhibition in the experiment filed under Rattus norvegicus [6] of 19.7%.

Compound `CN(CCCC1(c2ccc(F)cc2)OCc2cc(C#N)ccc21)Cc1csc2ccccc12` (racemic) gave an inhibition in the experiment filed under Rattus norvegicus [6] of 62.9%.

With `CN(CCCC1(c2ccc(F)cc2)OCc2cc(C#N)ccc21)Cc1ccc2c(c1)Cc1ccccc1-2` (racemic), the inhibition in the experiment listed under Rattus norvegicus [6] is 60.3%; in experiment [4], more than 70%. In addition, the Ki in experiment [5] is 19 nM.

As to `CN(C)CCCC1(c2ccc(F)cc2)OCc2cc(C=O)ccc21` (racemic), the inhibition in the experiment listed under Rattus norvegicus [6] came to 46.1%.

`CN(CCCC1(c2ccc(F)cc2)OCc2cc(C#N)ccc21)CC1CC1` (racemic) gave an inhibition in the experiment listed under Rattus norvegicus [6] of 69.8%.
